According to ChEMBL document CHEMBL5370689, “Development of Allosteric NIK Ligands from Fragment-Based NMR Screening” (ACS Med Chem Lett, 2023):
Activity calls are given as the source filed them.

Experiments:
[1] = target: T1, Mitogen-activated protein kinase kinase kinase 14 (Homo sapiens, UniProt Q99558); experiment: Binding affinity to biotinylated N-terminal 6His-tagged/TEV cleavage site-fused human NIK by SPR analysis
How it was run: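 Biotinylated NIK was probed by SPR with no nucleotide added, in dose–response format. Responses were plotted as a binding curve to give Kd, reported as mean ± SEM of two determinations.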
Target sequence in this assay (Q99558 whole entry, the tested form may be a part): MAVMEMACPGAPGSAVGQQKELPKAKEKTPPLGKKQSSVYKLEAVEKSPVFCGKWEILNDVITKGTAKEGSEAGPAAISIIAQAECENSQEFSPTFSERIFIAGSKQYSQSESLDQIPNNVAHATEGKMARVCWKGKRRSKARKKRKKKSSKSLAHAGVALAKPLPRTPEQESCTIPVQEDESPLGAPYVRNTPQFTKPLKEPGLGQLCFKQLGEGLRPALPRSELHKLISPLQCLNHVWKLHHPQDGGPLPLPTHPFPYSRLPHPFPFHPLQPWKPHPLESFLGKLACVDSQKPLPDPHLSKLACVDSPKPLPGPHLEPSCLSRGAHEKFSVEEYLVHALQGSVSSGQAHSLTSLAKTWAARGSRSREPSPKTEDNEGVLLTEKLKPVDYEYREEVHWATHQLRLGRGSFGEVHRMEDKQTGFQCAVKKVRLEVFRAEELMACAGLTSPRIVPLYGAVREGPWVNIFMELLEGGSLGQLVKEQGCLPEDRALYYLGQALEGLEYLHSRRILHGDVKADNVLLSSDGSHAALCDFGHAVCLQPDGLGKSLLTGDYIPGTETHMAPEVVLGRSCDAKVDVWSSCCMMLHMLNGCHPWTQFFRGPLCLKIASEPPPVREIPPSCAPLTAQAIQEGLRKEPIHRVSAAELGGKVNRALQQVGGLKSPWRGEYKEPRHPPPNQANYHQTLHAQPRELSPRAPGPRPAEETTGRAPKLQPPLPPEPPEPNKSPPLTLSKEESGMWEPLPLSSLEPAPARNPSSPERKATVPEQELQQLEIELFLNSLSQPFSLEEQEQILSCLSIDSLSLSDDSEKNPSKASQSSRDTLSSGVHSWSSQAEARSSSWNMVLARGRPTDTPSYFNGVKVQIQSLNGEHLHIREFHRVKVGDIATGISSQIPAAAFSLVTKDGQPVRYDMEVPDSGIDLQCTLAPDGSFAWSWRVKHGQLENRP

[2] = target: T1, Mitogen-activated protein kinase kinase kinase 14; experiment: Binding affinity to biotinylated N-terminal 6His-tagged/TEV cleavage site-fused human NIK in presence of AMP-PNP by SPR analysis
How it was run: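 Dose–response SPR used biotinylated NIK in the presence of saturating AMP-PNP. Kd came from the fitted binding curve, reported as mean ± SEM of two determinations.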
Target sequence in this assay (Q99558 whole entry, the tested form may be a part): as above

[3] = target: T1, Mitogen-activated protein kinase kinase kinase 14; experiment: Binding affinity to N-terminal 6His-tagged/TEV cleavage site-fused human NIK assessed as attenuation of spectral signal at 100 uM by 1H-CPMG-NMR analysis relative to control
Target sequence in this assay (Q99558 whole entry, looked up, the tested form may be a part): as the sequence (Q99558 whole entry, the tested form may be a part) above

[4] = Redox activity of the compound in HEPES/NaCl at pH 7.5 measured after 60 mins in presence of DTT by resazurin reagent based assay; assay type: physicochemical; details: pH 7.5, 1 h
How it was run: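 A plate-based redox assay screened for redox activity as a source of false positives. NSC 663284, a known redox-active molecule, served as the positive control.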

[5] = target: T1, Mitogen-activated protein kinase kinase kinase 14; experiment: Binding affinity to biotinylated N-terminal 6His-tagged/TEV cleavage site-fused human NIK at <500 uM by SPR analysis
How it was run: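 Biotinylated NIK used as the SPR surface. Each fragment was run at five concentrations, and the responses were fitted to a binding curve to estimate affinity. A 500 µM affinity cut-off was applied.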
Target sequence in this assay (Q99558 whole entry, looked up, the tested form may be a part): as the sequence (Q99558 whole entry, the tested form may be a part) above

[6] = target: T1, Mitogen-activated protein kinase kinase kinase 14; experiment: Binding affinity to N-terminal 6His-tagged/TEV cleavage site-fused human NIK assessed as attenuation of spectral signal at 100 uM in presence of AMP-PNP by 1H-CPMG-NMR analysis relative to control
Target sequence in this assay (Q99558 whole entry, looked up, the tested form may be a part): as the sequence (Q99558 whole entry, the tested form may be a part) above

[7] = Aggregation property of the compound in sodium phosphate buffer at pH 7.4 by 1H-NMR spectra analysis; assay type: physicochemical
[8] = Aqueous solubility of the compound in K2HPO4 in D2O with 5% DMSO-d6 at pH 7.4 by qNMR spectra analysis; assay type: physicochemical; details: K2HPO4 buffer in D2O with 5% DMSO-d6, pH 7.4

Compound	Kd [1]	Kd [2]	also measured
Cc1ccc2c(c1)C(O)CCO2 (stereo not given)	> 1000 µM	> 1000 µM	
Cc1cccc2c1OCCC2O (stereo not given)	> 1000 µM	> 1000 µM	
COC1CCOc2cc(Cl)ccc21 (stereo not given)	> 1000 µM	> 1000 µM	
Cc1ccc2c(c1)OCCC2O (stereo not given)	> 1000 µM	> 1000 µM	
Cc1cccc2c1C(O)CCO2 (stereo not given)	134 µM	131 µM	
COc1cc(Cl)cc(C)c1C(C)(O)C1CC1 (stereo not given)	150 µM	143 µM	

Second part, led by results:

Kd [1]	Kd [2]	Compound	also measured
130 µM	214 µM	OC1CCOc2cc(Cl)ccc21 (stereo not given)	Activity [3]: > 50%; Activity [4]: Not Active; Activity [5]: Active; Activity [6]: > 50%; Activity [7]: Not Active; solubility [8]: ≥ 5 mM
206 µM	583 µM	CCC1(O)CCOc2cc(Cl)ccc21 (stereo not given)	
572 µM	369 µM	OC1(c2ccccc2)CCOc2cc(Cl)ccc21 (stereo not given)	
40.4 µM	290 µM	OC1(C2CC2)CCOc2cc(Cl)ccc21 (stereo not given)	
> 1000 µM	> 1000 µM	CC1(O)CCOc2cc(Cl)ccc21 (stereo not given)	
367 µM	717 µM	Cc1cc(Cl)cc2c1C(O)(c1ccccc1)CCO2 (stereo not given)	
